What is called EC50 is the concentration giving half of the maximal effect. A word on the IC50: it is the concentration that inhibits the measured activity by half. A higher IC50 goes with weaker potency.

These results are taken from ChEMBL document CHEMBL1128711, “Calcium entry blockers and activators: conformational and structural determinants of dihydropyrimidine calcium channel modulators” (J Med Chem, 1995).

The species entered for assay [1] is Oryctolagus cuniculus. The assay is described as follows: In vitro contraction of rabbit aorta strips. It is filed as functional, organism-based. An outline of the steps: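 Rabbit aortic strips first contracted with 110 mM KCl to check viability and set maximal force. After washout and full relaxation, strips were equilibrated in 10 mM KCl, then given cumulative concentrations of test compound. EC50 is the concentration giving 50% of the prior 110 mM KCl maximal force.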

For assay [2], the species on record is Oryctolagus cuniculus. The assay is described as follows: In vitro inhibition of potassium-induced contractions in rabbit aorta strips. The class given is functional, organism-based. An outline of the steps:
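Rabbit aortic strips contracted with 110 mM KCl (equimolar replacement of NaCl), then exposed to cumulative concentrations of test compound.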

As for `CSC1=NC(c2ccccc2SC)C2=C(O)OCC2=N1` (stereo not given), the concentration giving a half-maximal response (EC50) in the assay listed under Oryctolagus cuniculus [1] (Oryctolagus cuniculus, Aorta) was over 30 µM. The IC50 in the assay listed under Oryctolagus cuniculus [2] (Oryctolagus cuniculus, Aorta) was over 30 µM. In turn, `CSC1=NC(c2cccc([N+](=O)[O-])c2SC)C2=C(O)OCC2=N1` (stereo not given) came in with an EC50 in the assay filed under Oryctolagus cuniculus [1] (Oryctolagus cuniculus, Aorta) of over 30 µM. Besides, in the assay listed under Oryctolagus cuniculus [2] (Oryctolagus cuniculus, Aorta), the IC50 was over 30 µM. For `COC(=O)C1=C(C)N=C(SC)N[C@@H]1c1ccccc1SC`, in the assay filed under Oryctolagus cuniculus [1] (Oryctolagus cuniculus, Aorta), the EC50 is over 30 µM. It took 2.27 µM to reach half-maximal inhibition in the assay listed under Oryctolagus cuniculus [2] (Oryctolagus cuniculus, Aorta) (IC50). The matching figures for `COC(=O)C1=C(C)N=C(SC)NC1c1cc([N+](=O)[O-])ccc1SC` (stereo not given): over 30 µM and 20 µM. The matching figures for `CSC1=NC2/C(=C(/O)OCCCCCSc3c2cccc3[N+](=O)[O-])C(C)=N1` (stereo not given): over 30 µM and 0.036 µM. The matching figures for `CSC1=NC(c2cccc([N+](=O)[O-])c2)C2=C(O)OCC2=N1` (stereo not given): over 30 µM and over 30 µM.

As to `CSC1=NC(c2cc([N+](=O)[O-])ccc2SC)C2=C(O)OCC2=N1` (stereo not given), the EC50 in the assay listed under Oryctolagus cuniculus [1] (Oryctolagus cuniculus, Aorta) is over 30 µM. Also, in the assay filed under Oryctolagus cuniculus [2] (Oryctolagus cuniculus, Aorta), the IC50 is over 30 µM. `CSC1=NC2/C(=C(/O)OCCCCCSc3ccc([N+](=O)[O-])cc32)C(C)=N1` (stereo not given) had an EC50 in the assay filed under Oryctolagus cuniculus [1] (Oryctolagus cuniculus, Aorta) of 2.9 µM. In the assay listed under Oryctolagus cuniculus [2] (Oryctolagus cuniculus, Aorta), this compound yielded an IC50 of 26 µM. The matching figures for `COC(=O)C1=C(C)N=C(SC)NC1c1ccccc1SC` (stereo not given): over 30 µM and 20.6 µM. Regarding `COC(=O)C1=C(C)N=C(SC)NC1c1cccc([N+](=O)[O-])c1SC` (stereo not given), the EC50 in the assay filed under Oryctolagus cuniculus [1] (Oryctolagus cuniculus, Aorta) was over 30 µM. In the assay listed under Oryctolagus cuniculus [1] (Oryctolagus cuniculus, Aorta), `COC(=O)C1=C(C)N=C(SC)NC1c1cccc([N+](=O)[O-])c1` (stereo not given) yielded a 50% effective concentration (EC50) of over 30 µM. This compound also registered an IC50 in the assay filed under Oryctolagus cuniculus [2] (Oryctolagus cuniculus, Aorta) of 2.5 µM. The matching figures for `CO/C(O)=C1\C(C)=NC(C)=C([N+](=O)[O-])[C@H]1c1ccccc1C(F)(F)F`: 0.046 µM and 17.1 µM.

Compound `COC(=O)C1=C(C)N=C(SC)N[C@H]1c1ccccc1SC` registered an EC50 in the assay filed under Oryctolagus cuniculus [1] (Oryctolagus cuniculus, Aorta) of 3.55 µM. The IC50 in the assay listed under Oryctolagus cuniculus [2] (Oryctolagus cuniculus, Aorta) is over 30 µM. The matching figures for `CCCCSc1ccccc1C1N=C(SC)NC2=C1C(=O)OC2` (stereo not given): 17.3 µM and over 30 µM. In the assay listed under Oryctolagus cuniculus [1], `CSC1=NC2/C(=C(/O)OCCCCCSc3ccccc32)C(C)=N1` (stereo in doubt; 15b) gave an EC50 of 0.82 µM. In the assay filed under Oryctolagus cuniculus [2], this compound registered an IC50 of 3.9 µM.

Regarding `CSC1=NC2/C(=C(/O)OCCCCCSc3ccccc32)C(C)=N1` (stereo in doubt; 15b-A), the EC50 in the assay listed under Oryctolagus cuniculus [1] is over 30 µM. Also, the IC50 in the assay listed under Oryctolagus cuniculus [2] was found to be 0.1 µM. The matching figures for `CSC1=NC2/C(=C(/O)OCCCCCSc3ccccc32)C(C)=N1` (stereo in doubt; 15b-B): 0.59 µM and over 30 µM. Compound `COC(=O)C1=C(C)NC(C)=C(C(=O)OC)C1c1ccccc1[N+](=O)[O-]` [NIFEDIPINE] gave an EC50 in the assay listed under Oryctolagus cuniculus [1] (Oryctolagus cuniculus, Aorta) of over 30 µM. In the assay filed under Oryctolagus cuniculus [2] (Oryctolagus cuniculus, Aorta), the IC50 was 0.019 µM.
